pIC50: −log10 of the molar value.
How the values were obtained:
[1] = Cytotoxicity against human […] cells after 72 hrs by MTT assay; type: functional, cell-based
Summary of the method: (§1)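 Exponentially growing cells were seeded at 3.5 × 10⁵ cells/ml (adherent EJ) or 1 × 10⁵ cells/ml (suspension HL-60), grown 24 h, then exposed continuously for 72 h. Drugs came from fresh DMSO stocks diluted in medium to ≤0.5% final DMSO, with eight wells per concentration. MTT (10 mg/ml PBS stock) was added for 4 h at 37 °C, formazan dissolved in 5% HCOOH/2-propanol, and read at 580 nm. IC50 was taken from a sigmoidal non-linear fit of survival as % of untreated control.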

HL-60 = assay: Cytotoxicity against human HL60 cells after 72 hrs by MTT assay; type: functional, cell-based; settings: HL-60, 72 h; summary of the method: as §1
[2] = system: Strongylocentrotus purpuratus; assay: Inhibition of Strongylocentrotus purpuratus embryos cleavage at 10 uM; type: functional

| SMILES | pIC50 [1] | pIC50 (HL-60) | inhibition at 10 µM [2] |
| --- | --- | --- | --- |
| N[C@@H](Cc1ccc(N(CCCl)CCCl)cc1)C(=O)O [MELPHALAN] | 4.66 | 4.94 |  |
| CCOC(=O)C(C(C)=O)C(c1cccc([N+](=O)[O-])c1)c1c(O)c2ccccc2oc1=O (stereo not drawn) | 3.76 | 4.04 |  |
| CCOC(=O)C(C(C)=O)C(c1ccc(C(=O)O)cc1)c1c(O)c2ccccc2oc1=O (stereo not drawn) | < 3.70 | < 3.70 |  |
| CCOC(=O)C(C(C)=O)C(c1ccc(O)cc1)c1c(O)c2ccccc2oc1=O (stereo not drawn) | < 3.70 | < 3.70 |  |
| CCOC(=O)C(C(C)=O)C(c1ccc([N+](=O)[O-])cc1)c1c(O)c2ccccc2oc1=O (stereo not drawn) | < 3.70 | < 3.70 |  |
| CCOC(=O)C(C(C)=O)C(c1ccc(O)c(O)c1)c1c(O)c2ccccc2oc1=O (stereo not drawn) | 3.94 | 4.45 |  |
| O=c1oc2ccccc2c(O)c1Cc1c(O)c2ccccc2oc1=O [DICUMAROL] |  |  | 50% |
